Drawing on ChEMBL document CHEMBL4196034, “Family-wide analysis of aminoacyl-sulfamoyl-3-deazaadenosine analogues as inhibitors of aminoacyl-tRNA synthetases” (Eur J Med Chem, 2018), this text covers inhibition, Ki and Activity for twelve compounds.

Activity calls are given as the source filed them. The rule behind the calls is not given here.

Test [1] deals with Serine--tRNA ligase (Escherichia coli (strain K12)) (UniProt P0A8L1). The test is described as follows: Inhibition of Serine-tRNA synthetase in Escherichia coli K-12 BW28357 S30 extract assessed as reduction in tRNA aminoacylation at 2.5 uM preincubated for 5 mins followed by Escherichia coli tRNA and 14C-labeled serine addition measured after 5 mins by liquid scintillation counting method. The gist of the method: (§1)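 E. coli K-12 BW28357 cells were grown in LB to A600 0.5, washed in 20 mM Tris.HCl, 10 mM MgCl2, 100 mM KCl, pH 8.0, then sonicated in the same buffer plus 1 mM DTT. The lysate was spun at 15,000 g. Inhibitor (2.5 µM) was preincubated with extract for 5 min. Aminoacylation mix: 30 mM Tris pH 8.0, 5 g/L E. coli tRNA, 3 mM ATP, 8 mM MgCl2, 40 µM 14C-amino acid. Reaction ran at room temperature. TCA precipitation after 5 min, then scintillation counting. Activity was expressed relative to the no-compound control, average of three experiments.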

The next test concerns the target Serine--tRNA ligase (Escherichia coli (strain K12), UniProt P0A8L1). The experiment in a line: Inhibition of Escherichia coli BL21(DE3) Seryl-tRNA synthetase assessed as reduction in tRNA aminoacylation preincubated for 10 mins with Escherichia coli tRNA and 14C-labeled serine followed by ATP addition by liquid scintillation counting method. The following applies: read-out: Ki(app). The gist of the method: (§2)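 Purified E. coli aaRS, expressed in Rosetta 2 (DE3) pLysS: ileRS 50 nM, tyrRS 0.5 nM, leuRS 2.5 nM, aspRS, serRS and glyRS 2 nM each. Buffer was 20 mM Tris, 100 mM KCl, 10 mM MgCl2, 5 mM β-mercaptoethanol, pH 7.5. Enzyme was preincubated 10 min at 37°C with serially diluted compound, 50 µM 14C-amino acid, 2 mg/ml tRNA and pyrophosphatase. Reaction was started with 500 µM ATP and quenched within the linear zone, then TCA-precipitated and counted. Ki app came from Greco-Hakala fits.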

A further test has as its system Staphylococcus aureus. The test is described as follows: Antibacterial activity against Staphylococcus aureus ATCC 65381 up to 100 uM after 18 to 24 hrs by two fold serial dilution method. It is filed as functional, organism-based. The gist of the method:
(§3)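 Broth microdilution, twofold series from 100 µM down to 0.39 µM, in LB medium. MIC50 was taken as the lowest concentration giving 50% growth inhibition after 18-24 h incubation at 37.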

In test [2] the test system is Staphylococcus epidermidis. The test is described as follows: Antibacterial activity against Staphylococcus epidermidis RP62A up to 100 uM after 18 to 24 hrs by two fold serial dilution method. It is filed as functional, organism-based. The gist of the method:
as §3

The test system of another test is Kocuria rhizophila. The experiment in a line: Antibacterial activity against Kocuria rhizophila ATCC 9341 up to 100 uM after 18 to 24 hrs by two fold serial dilution method. It counts as functional, organism-based. The following applies: DC2201. The gist of the method: as §3
The next test concerns Escherichia coli. The test is described as follows: Antibacterial activity against Escherichia coli NCIB 8743 up to 100 uM after 18 to 24 hrs by two fold serial dilution method. It is filed as functional, organism-based. The gist of the method:
as §3

A further test has as its system Pseudomonas aeruginosa. The test is described as follows: Antibacterial activity against Pseudomonas aeruginosa PAO1 up to 100 uM after 18 to 24 hrs by two fold serial dilution method. It counts as functional, organism-based. The gist of the method:
as §3

Test [3] deals with Aspartate--tRNA ligase (Escherichia coli (strain K12)) (UniProt P21889). The experiment in a line: Inhibition of Aspartate-tRNA synthetase in Escherichia coli K-12 BW28357 S30 extract assessed as reduction in tRNA aminoacylation at 2.5 uM preincubated for 5 mins followed by Escherichia coli tRNA and 14C-labeled aspartic acid addition measured after 5 mins by liquid scintillation counting method. The gist of the method:
as §1

The next test has as its target Aspartate--tRNA ligase (Escherichia coli (strain K12), UniProt P21889). The test is described as follows: Inhibition of Escherichia coli BL21(DE3) Aspartyl-tRNA synthetase assessed as reduction in tRNA aminoacylation preincubated for 10 mins with Escherichia coli tRNA and 14C-labeled aspartic acid followed by ATP addition by liquid scintillation counting method. The following applies: read-out: Ki(app). The gist of the method:
as §2

The next test has as its target Leucine--tRNA ligase (Escherichia coli (strain K12), UniProt P07813). The test is described as follows: Inhibition of Escherichia coli BL21(DE3) Leucyl-tRNA synthetase assessed as reduction in tRNA aminoacylation preincubated for 10 mins with Escherichia coli tRNA and 14C-labeled leucine followed by ATP addition by liquid scintillation counting method. The following applies: read-out: Ki(app).

Another test has as its system Escherichia coli K-12. The experiment in a line: Inhibition of Glycyl-tRNA synthetase in Escherichia coli K-12 BW28357 S30 extract assessed as reduction in tRNA aminoacylation at 2.5 uM preincubated for 5 mins followed by Escherichia coli tRNA and 14C-labeled glycine addition measured after 5 mins by liquid scintillation counting method. The gist of the method:
as §1

Test [4] is described as follows: Inhibition of Escherichia coli BL21(DE3) Glycine-tRNA synthetase alpha subunit/Glycine-tRNA synthetase beta subunit assessed as reduction in tRNA aminoacylation preincubated for 10 mins with Escherichia coli tRNA and 14C-labeled glycine followed by ATP addition by liquid scintillation counting method. Particulars: read-out: Ki(app). The gist of the method: as §2

Test [5] addresses T1, Tyrosine--tRNA ligase (Escherichia coli (strain K12)) (UniProt P0AGJ9).
T1 sequence (whole entry): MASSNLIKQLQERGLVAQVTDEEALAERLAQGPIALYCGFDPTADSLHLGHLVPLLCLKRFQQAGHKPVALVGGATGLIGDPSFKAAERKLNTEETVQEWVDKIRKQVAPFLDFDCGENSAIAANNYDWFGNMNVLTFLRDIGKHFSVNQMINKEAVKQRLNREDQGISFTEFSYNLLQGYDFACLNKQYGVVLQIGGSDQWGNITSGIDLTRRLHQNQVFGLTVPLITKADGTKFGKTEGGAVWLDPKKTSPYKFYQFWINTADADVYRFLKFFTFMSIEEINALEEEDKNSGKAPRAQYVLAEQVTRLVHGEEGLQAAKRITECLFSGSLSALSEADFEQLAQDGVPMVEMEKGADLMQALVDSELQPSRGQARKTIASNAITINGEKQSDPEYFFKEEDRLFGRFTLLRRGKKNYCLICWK
The experiment in a line: Inhibition of Tyrosyl-tRNA synthetase in Escherichia coli K-12 BW28357 S30 extract assessed as reduction in tRNA aminoacylation at 2.5 uM preincubated for 5 mins followed by Escherichia coli tRNA and 14C-labeled tyrosine addition measured after 5 mins by liquid scintillation counting method relative to control. The gist of the method: as §1

The next test addresses T2, Tyrosine--tRNA ligase (Escherichia coli (strain K12), UniProt P0AGJ9).
T2 sequence (P0AGJ9 whole entry): T1 sequence (whole entry)
The test is described as follows: Inhibition of Escherichia coli BL21(DE3) Tyrosyl-tRNA synthetase assessed as reduction in tRNA aminoacylation preincubated for 10 mins with Escherichia coli tRNA and 14C-labeled tyrosine followed by ATP addition by liquid scintillation counting method. The following applies: read-out: Ki(app). The gist of the method: as §2

Test [6] deals with Isoleucine--tRNA ligase (Escherichia coli K-12) (UniProt P00956). The experiment in a line: Inhibition of Isoleucyl-tRNA synthetase in Escherichia coli K-12 BW28357 S30 extract assessed as reduction in tRNA aminoacylation at 2.5 uM preincubated for 5 mins followed by Escherichia coli tRNA and 14C-labeled isoleucine addition measured after 5 mins by liquid scintillation counting method relative to control. The gist of the method: as §1

A further test has as its target Isoleucine--tRNA ligase (Escherichia coli K-12, UniProt P00956). The experiment in a line: Inhibition of Escherichia coli BL21(DE3) Isoleucyl-tRNA synthetase assessed as reduction in tRNA aminoacylation preincubated for 10 mins with Escherichia coli tRNA and 14C-labeled isoleucine followed by ATP addition by liquid scintillation counting method. Particulars: read-out: Ki(app). The gist of the method:
as §2

A word on the inhibition: it is the relative decrease from the control value, in per cent.

Chain of Isoleucine--tRNA ligase (Escherichia coli K-12) (P00956 whole entry): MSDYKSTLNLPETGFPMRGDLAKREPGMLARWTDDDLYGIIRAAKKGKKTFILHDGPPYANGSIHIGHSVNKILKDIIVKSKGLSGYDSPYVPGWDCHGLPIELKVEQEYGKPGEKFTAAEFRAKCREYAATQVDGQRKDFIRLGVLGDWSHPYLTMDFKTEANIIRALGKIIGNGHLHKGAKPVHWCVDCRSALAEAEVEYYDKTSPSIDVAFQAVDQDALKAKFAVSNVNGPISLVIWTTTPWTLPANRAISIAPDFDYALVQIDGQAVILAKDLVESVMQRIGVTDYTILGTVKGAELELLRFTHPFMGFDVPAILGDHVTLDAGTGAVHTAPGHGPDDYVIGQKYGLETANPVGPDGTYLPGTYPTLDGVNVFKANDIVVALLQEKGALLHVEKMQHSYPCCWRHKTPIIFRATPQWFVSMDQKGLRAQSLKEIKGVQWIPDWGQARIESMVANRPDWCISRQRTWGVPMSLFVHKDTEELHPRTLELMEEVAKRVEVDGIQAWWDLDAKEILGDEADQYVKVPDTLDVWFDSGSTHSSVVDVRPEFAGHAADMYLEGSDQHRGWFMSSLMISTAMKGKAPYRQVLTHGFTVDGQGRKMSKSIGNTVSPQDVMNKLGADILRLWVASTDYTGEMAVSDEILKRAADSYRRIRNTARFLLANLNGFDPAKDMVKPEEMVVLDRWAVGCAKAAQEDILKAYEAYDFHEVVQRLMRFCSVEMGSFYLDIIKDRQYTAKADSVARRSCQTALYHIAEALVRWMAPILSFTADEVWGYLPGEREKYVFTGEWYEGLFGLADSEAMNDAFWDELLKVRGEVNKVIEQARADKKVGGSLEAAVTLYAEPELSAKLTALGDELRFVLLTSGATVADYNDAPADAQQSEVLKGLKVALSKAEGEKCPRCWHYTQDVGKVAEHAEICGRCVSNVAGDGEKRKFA
Chain of Isoleucine--tRNA ligase (P00956 whole entry): as above
Chain of Aspartate--tRNA ligase (Escherichia coli (strain K12)) (P21889 whole entry, looked up): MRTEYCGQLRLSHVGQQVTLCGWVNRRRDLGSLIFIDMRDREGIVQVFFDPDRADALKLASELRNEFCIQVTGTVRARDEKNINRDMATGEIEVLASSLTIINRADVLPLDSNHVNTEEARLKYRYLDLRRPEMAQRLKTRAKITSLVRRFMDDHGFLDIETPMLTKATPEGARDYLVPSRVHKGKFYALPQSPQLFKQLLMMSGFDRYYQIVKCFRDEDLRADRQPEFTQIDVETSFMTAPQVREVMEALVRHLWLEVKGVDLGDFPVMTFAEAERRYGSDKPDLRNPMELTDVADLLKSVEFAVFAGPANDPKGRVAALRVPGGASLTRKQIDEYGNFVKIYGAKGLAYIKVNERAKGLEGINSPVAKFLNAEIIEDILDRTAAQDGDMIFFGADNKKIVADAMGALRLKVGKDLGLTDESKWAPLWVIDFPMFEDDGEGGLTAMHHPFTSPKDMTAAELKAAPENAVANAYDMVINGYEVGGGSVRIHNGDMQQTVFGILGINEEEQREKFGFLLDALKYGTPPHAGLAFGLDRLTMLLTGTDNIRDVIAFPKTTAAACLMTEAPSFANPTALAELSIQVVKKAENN
Chain of Aspartate--tRNA ligase (P21889 whole entry): as the sequence (P21889 whole entry, looked up) above
Chain of Serine--tRNA ligase (Escherichia coli (strain K12)) (P0A8L1 whole entry, looked up): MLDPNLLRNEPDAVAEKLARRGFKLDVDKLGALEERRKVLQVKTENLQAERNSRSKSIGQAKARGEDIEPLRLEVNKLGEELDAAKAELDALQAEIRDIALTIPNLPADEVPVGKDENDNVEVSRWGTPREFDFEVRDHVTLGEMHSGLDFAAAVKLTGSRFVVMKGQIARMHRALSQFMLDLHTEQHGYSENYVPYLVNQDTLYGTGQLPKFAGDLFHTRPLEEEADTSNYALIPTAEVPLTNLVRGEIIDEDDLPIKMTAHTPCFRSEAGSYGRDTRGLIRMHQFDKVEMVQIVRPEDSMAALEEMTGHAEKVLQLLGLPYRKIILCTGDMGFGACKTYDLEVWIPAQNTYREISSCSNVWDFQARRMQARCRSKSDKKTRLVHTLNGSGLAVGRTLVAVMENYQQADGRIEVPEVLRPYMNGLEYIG
Chain of Serine--tRNA ligase (P0A8L1 whole entry): as the sequence (P0A8L1 whole entry, looked up) above
Chain of Leucine--tRNA ligase (P07813 whole entry): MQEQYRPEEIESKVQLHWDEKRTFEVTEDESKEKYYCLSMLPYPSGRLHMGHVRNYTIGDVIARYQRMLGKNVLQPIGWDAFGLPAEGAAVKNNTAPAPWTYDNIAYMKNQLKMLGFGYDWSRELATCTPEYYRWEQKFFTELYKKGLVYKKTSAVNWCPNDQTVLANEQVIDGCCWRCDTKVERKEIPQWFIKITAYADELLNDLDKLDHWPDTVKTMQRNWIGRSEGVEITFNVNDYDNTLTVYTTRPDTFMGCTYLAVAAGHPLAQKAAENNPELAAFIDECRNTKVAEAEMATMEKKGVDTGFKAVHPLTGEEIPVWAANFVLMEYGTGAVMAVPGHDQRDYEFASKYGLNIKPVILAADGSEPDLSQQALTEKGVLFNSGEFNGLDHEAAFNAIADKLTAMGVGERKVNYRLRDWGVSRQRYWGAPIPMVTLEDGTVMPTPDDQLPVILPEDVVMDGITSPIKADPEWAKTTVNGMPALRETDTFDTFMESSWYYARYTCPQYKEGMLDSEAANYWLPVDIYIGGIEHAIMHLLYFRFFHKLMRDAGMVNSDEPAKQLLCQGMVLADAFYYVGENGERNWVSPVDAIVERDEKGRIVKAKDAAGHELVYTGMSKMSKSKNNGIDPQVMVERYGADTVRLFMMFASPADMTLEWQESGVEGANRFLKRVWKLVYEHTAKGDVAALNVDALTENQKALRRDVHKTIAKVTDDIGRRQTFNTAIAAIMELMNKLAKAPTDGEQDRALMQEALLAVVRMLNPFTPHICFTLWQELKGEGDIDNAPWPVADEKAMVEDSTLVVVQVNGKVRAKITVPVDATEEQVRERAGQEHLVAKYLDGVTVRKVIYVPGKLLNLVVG

On to `Nc1ncnc2c1ncn2[C@@H]1O[C@H](COS(=O)(=O)NC(=O)[C@@H](N)CO)[C@@H](O)[C@H]1O`, for which the inhibition entry in test [1] is “Active”. For the same compound, at Serine--tRNA ligase, the Ki stood at 0.18 nM. Further, the outcome (with Staphylococcus aureus; in test [2]; in the test on Kocuria rhizophila; in the test with Escherichia coli; with Pseudomonas aeruginosa) was inactive.

As to `Nc1nccc2c1ncn2[C@@H]1O[C@H](COS(=O)(=O)NC(=O)[C@@H](N)CO)[C@@H](O)[C@H]1O`, in [1], the inhibition entry was “inactive”. In addition, the Ki at Serine--tRNA ligase was 523 nM. Moreover, the outcome (in the test on Staphylococcus aureus; in test [2]; with Kocuria rhizophila; in the test with Escherichia coli; in the test on Pseudomonas aeruginosa) was inactive.

With `Nc1nccc2c1ncn2[C@@H]1O[C@H](COS(=O)(=O)NC(=O)[C@@H](N)CC(=O)O)[C@@H](O)[C@H]1O`, the inhibition entry in [3] is “inactive”. Further, the Ki on Aspartate--tRNA ligase was determined as 25.3 nM. Besides, the result (with Staphylococcus aureus; in test [2]; in the test on Kocuria rhizophila; in the test with Escherichia coli; in the test on Pseudomonas aeruginosa) was inactive.

As for `CC(C)C[C@H](N)C(=O)NS(=O)(=O)OC[C@H]1O[C@@H](n2cnc3c(N)nccc32)[C@H](O)[C@@H]1O`, at Leucine--tRNA ligase, the Ki came out at 0.654 nM. Besides, the result (with Staphylococcus aureus; in [2]; with Kocuria rhizophila; in the test with Escherichia coli; in the test on Pseudomonas aeruginosa) was inactive.

In the case of `NCC(=O)NS(=O)(=O)OC[C@H]1O[C@@H](n2cnc3c(N)ncnc32)[C@H](O)[C@@H]1O`, the inhibition entry in the test on Escherichia coli K-12 is “Active”. For the same compound, the Ki in test [4] worked out at 148 nM. Also, the outcome (with Staphylococcus aureus; in test [2]; in the test on Kocuria rhizophila; in the test on Escherichia coli; in the test on Pseudomonas aeruginosa) was inactive.

In the case of `Nc1ncnc2c1ncn2[C@@H]1O[C@H](COS(=O)(=O)NC(=O)[C@@H](N)CC(=O)O)[C@@H](O)[C@H]1O`, the inhibition result in test [3] is “Active”. In addition, at Aspartate--tRNA ligase, the Ki is 0.052 nM. Further, the result (in the test on Staphylococcus aureus; in test [2]; in the test with Kocuria rhizophila; in the test with Escherichia coli; in the test on Pseudomonas aeruginosa) was inactive.

As for `NCC(=O)NS(=O)(=O)OC[C@H]1O[C@@H](n2cnc3c(N)nccc32)[C@H](O)[C@@H]1O`, the inhibition entry with Escherichia coli K-12 was “inactive”. Also, the Ki in test [4] was more than 2000 nM. Also, the outcome (with Staphylococcus aureus; in test [2]; in the test with Kocuria rhizophila; in the test on Escherichia coli; in the test with Pseudomonas aeruginosa) was inactive.

Regarding `Nc1nccc2c1ncn2[C@@H]1O[C@H](COS(=O)(=O)NC(=O)[C@@H](N)Cc2ccc(O)cc2)[C@@H](O)[C@H]1O`, the inhibition in [5] fell in the range of 40 to 50%. Besides, the Ki on Tyrosine--tRNA ligase was 29.9 nM. In addition, the result (in the test with Staphylococcus aureus; in test [2]; in the test with Kocuria rhizophila; in the test on Escherichia coli; with Pseudomonas aeruginosa) was inactive.

As for `CC[C@H](C)[C@H](N)C(=O)NS(=O)(=O)OC[C@H]1O[C@@H](n2cnc3c(N)ncnc32)[C@H](O)[C@@H]1O`, in test [6], the inhibition result was “Active”. Further, the Ki on Isoleucine--tRNA ligase came to 1.92 nM. Besides, the outcome (in the test on Staphylococcus aureus; in test [2]; in the test on Kocuria rhizophila; in the test on Escherichia coli; in the test on Pseudomonas aeruginosa) was inactive.

On to `CC[C@H](C)[C@H](N)C(=O)NS(=O)(=O)OC[C@H]1O[C@@H](n2cnc3c(N)nccc32)[C@H](O)[C@@H]1O`, for which the inhibition in test [6] was 40 to 50%. In addition, the Ki at Isoleucine--tRNA ligase amounted to 213 nM. Further, the outcome (with Staphylococcus aureus; in [2]; in the test with Kocuria rhizophila; in the test with Escherichia coli; with Pseudomonas aeruginosa) was inactive.

On to `Nc1ncnc2c1ncn2[C@@H]1O[C@H](COS(=O)(=O)NC(=O)[C@@H](N)Cc2ccc(O)cc2)[C@@H](O)[C@H]1O`, for which the inhibition result in test [5] was “Active”. Besides, the Ki at Tyrosine--tRNA ligase amounted to 2.93 nM. Also, the outcome (in the test with Staphylococcus aureus; in test [2]; in the test on Kocuria rhizophila; with Escherichia coli; with Pseudomonas aeruginosa) was inactive.

Regarding `CC(C)C[C@H](N)C(=O)NS(=O)(=O)OC[C@H]1O[C@@H](n2cnc3c(N)ncnc32)[C@H](O)[C@@H]1O`, the result (with Staphylococcus aureus; in test [2]; in the test with Kocuria rhizophila; in the test on Escherichia coli; in the test on Pseudomonas aeruginosa) was inactive.
